# EBV gp42 inh = blocks Epstein-Barr virus glycoprotein 42 binding; Fluorescence polarization binding assay, mP read-out; inhibition, % (tested at 21.74 µM); hit rate 0.42% among 220,000; AID 1085; Q1HVG2; in the data active = inhibition above about 50%
# Target sequence (Q1HVG2 whole entry, looked up): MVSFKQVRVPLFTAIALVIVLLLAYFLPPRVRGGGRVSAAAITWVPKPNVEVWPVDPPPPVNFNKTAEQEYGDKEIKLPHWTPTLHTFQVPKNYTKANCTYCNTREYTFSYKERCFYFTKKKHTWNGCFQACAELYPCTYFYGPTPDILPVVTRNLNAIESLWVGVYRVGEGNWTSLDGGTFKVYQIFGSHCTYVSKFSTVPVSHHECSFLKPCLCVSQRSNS
# WT yeast gro inh = growth inhibition of WT yeast, mitochondrial fusion screen. hit rate 2.1% among 190,000. inhibition, % at 10 µM. mitochondrial fusion phenotypic screen, WT strain. AID 1362; in the data active = inhibition above about 58%; tested in S. cerevisiae
# Tb MetRS inh = blocks T. brucei methionyl-tRNA synthetase activity. purified T. brucei MetRS, ATP depletion, Kinase-Glo luminescence. inhibition, % at 11.9 µM. hit rate 0.4% among 360,000;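 active = inhibition above a per-plate cutoff of the control wells' mean inhibition plus 3 SD, cut at about 5.5% in these data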;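 also: 0% = DMSO wells median and 100% = median of wells with control inhibitor compound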
#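 assay system = parasite MetRS enzyme | timing = 15 min preincubation, 2 h reaction, all 25 °C | evaluation = percent inhibition relative to median high and low control wells | medium = HEPES buffer containing pyrophosphatase, BSA, spermine, DTT | compound = single dose, 11.9 µM final nominal, 0.9% final DMSO | detection = Kinase-Glo luminescence, ATP depletion format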
# NR3A LBD binder = NR3A (human) ligand-binding domain modulation. NR3A LBD differential scanning fluorimetry, Tm shift; 0% = protein alone, 100% = glycine-bound protein. AID 1259313. hit rate 2.5% among 340,000. Tm shift relative to glycine control, % at 25 µM;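 active = melting temperature shift of at least 10% of the positive control shift, at one fixed dose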
# CHOP inhibitor = CHOP inhibition in unfolded protein response. inhibition, % at 10 µM. AID 2732. CHO-K1 CHOP-promoter luciferase, tunicamycin-induced, 15-18 h. hit rate 3.8% among 220,000;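 active = compounds that reduced the stress-induced luciferase reporter signal by more than about 70% of percent inhibition, limit read from the data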;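 also: 0% = tunicamycin plus vehicle and 100% = wells without tunicamycin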
# MPTP inh = permeability transition pore inhibition; isolated mouse mitochondria, Ca2+ swelling absorbance, 30 min; inhibition, % at 10 µM; hit rate 1.4% among 360,000;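 active = inhibition of 50% or more, scaled per plate between neutral and stimulator controls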;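 also: 0% = DMSO wells given calcium and 100% = 1 mM EGTA wells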
# * = called active by the depositor; / = no result shown; + = active, no number. Rows were chosen to be rich in hits. Some 6.4% of all compounds tested hit in one or more screens of this group.
SMILES,EBV gp42 inh,WT yeast gro inh,Tb MetRS inh,NR3A LBD binder,CHOP inhibitor,MPTP inh
Cc1ccc(N=C2NC(=O)/C(=C/c3cccnc3)S2)c(C)c1,-7.7,/,2.5,-0.1,24.6,5.4
COc1ccc(C2=NCC(CSc3nccc(=O)[nH]3)S2)cc1 (stereo not drawn),-16.6,14.1,0.5,0.3,11.6,0.1
CCC1CCCCN1CCCNC(=O)Cn1cnc2sc(C)c(S(=O)(=O)N3CCC(C)CC3)c2c1=O (stereo not drawn),/,/,0.0,-2.1,/,-0.2
COc1cccc(N/C=C/C(=O)c2ccc(C)cc2)c1,/,/,-1.5,-7.7,/,1.7
N#CCCN(C(=O)COC(=O)CSc1ccc(Cl)cc1)c1ccccc1,/,/,-0.3,0.3,/,-2.2
c1cc2c(cc1C1CCCCC1)c1c3n2CCN=C3CCC1,-15.6,93.4*,0.4,-1.7,-22.9,-8.5
Cc1ccc(C)c(N2CCN(C(=O)c3cc4ccccn4n3)CC2)c1,11.4,28.8,0.1,-3.2,35.5,-1.8
CCOc1cc(-c2noc(N)c2C#N)cc(OCC)c1OCC,-8.1,4.5,-0.3,2.5,13.6,0.3
Cc1cc(C)cc(N(CC(=O)NCc2ccco2)C(=O)CCC(=O)Nc2ccccn2)c1,-7.1,-6.5,-1.0,17.4*,37.3,0.2
COc1ccc(C(=O)Nc2ccc(Cl)cn2)cc1Cl,-16.7,14.0,-0.3,29.6*,-20.7,1.5
CC1(C)Cc2ccccc2C(/C(=N\Nc2cccc(Cl)c2)C(N)=O)=N1,20.9,60.0*,0.3,-7.4,86.6*,7.2
Cc1nc(N2CCc3ccccc3C2)[nH]c(=O)c1Cc1ccccc1,-13.2,1.0,0.7,0.8,78.0*,2.8
O=C(Cc1cccc([N+](=O)[O-])c1)Nc1cccc(C(=O)N2CCCCC2)c1,/,/,0.4,-4.2,/,0.5
CC(=O)c1c(C)nn(CC(O)Cn2c3c(c4cc(C)ccc42)CCCC3=O)c1C (stereo not drawn),0.2,8.1,-0.9,-1.5,25.0,0.2
Clc1ccc(Oc2cccc(/C=N/n3cnnc3)c2)cc1,-5.6,67.8*,0.0,0.4,15.7,-1.5
Cc1ccc(S(=O)(=O)N/N=C2/CC(=O)CC(C)(C)C2)cc1[N+](=O)[O-],-3.6,/,0.5,-1.1,1.0,0.1
O=CN/C=C/c1cccc(O)c1,/,/,0.0,14.0*,/,-0.6
C#CCOCCOCCOCCNc1nc(N2CCN(C(=O)CCCCCCCCCCNC(=O)[C@H](CCCCN)n3cc(CCO)nn3)CC2)nc(N2CCN(C(=O)CCCCCCCCCCNC(=O)[C@H](CCCN=C(N)N)n3cc(C[C@@H](C)CC)nn3)CC2)n1,/,/,-0.2,26.0*,/,-12.5
Cc1ccc(NC(=O)Nc2sc(=S)n(C)c2C)cc1,-2.6,0.9,-0.3,12.2*,-6.1,0.3
N#CCC(=O)N/N=C/c1cn(Cc2ccc(Cl)cc2Cl)c2ccccc12,-11.2,/,-0.8,23.9*,-7.1,4.0
C#CCOCCOCCOCCNc1nc(N2CCN(C(=O)CCCCCCCCCCNC(=O)[C@H](CCCCN)n3cc(CCCC(=O)O)nn3)CC2)nc(N2CCN(C(=O)CCCCCCCCCCNC(=O)[C@H](CCCN=C(N)N)n3cc(C[C@@H](C)CC)nn3)CC2)n1,/,/,-0.5,23.2*,/,-14.4
Cc1cc(C)c2c(ccc3ccccc32)n1,/,/,-0.3,3.7,/,-0.9
CCOc1ccc(-n2c(SCC(=O)NCc3ccco3)nc3ccccc3c2=O)cc1,4.0,-7.3,-0.5,-2.4,4.0,0.0
COc1ccc(CCNC(=O)c2sc3cc(C)ccc3c2Cl)cc1,-2.6,-12.7,-0.7,12.4*,3.6,0.8
CCOC(=O)c1cnc2c(-c3ccccc3)cnn2c1N,10.8,3.9,0.1,2.9,80.4*,2.5
SMILES,EBV gp42 inh,WT yeast gro inh,Tb MetRS inh,NR3A LBD binder,CHOP inhibitor,MPTP inh
O=[N+]([O-])c1ccc(N2CCOCC2)cc1NC(c1ccccc1)c1ccccc1,-5.1,32.7,-0.9,-8.6,38.9,-1.4
CCOC(=O)c1c(=O)n(O)c2ccc(OC)cc2[n+]1[O-],69.3*,-7.7,0.1,-0.1,-7.8,-0.8
CCCn1c(SCC(=O)Nc2ccc3c(c2)CCC3)n[nH]c1=O,2.8,-4.8,-0.1,0.4,9.7,0.6
C=CCOC(=O)/C=C/C(=O)NC(N)=O,-7.9,/,-1.3,1.8,-39.2,-0.4
Cc1ccccc1OCC(=O)Nc1nnc(C2CCCC2)s1,/,/,0.8,1.7,/,-1.2
CCCCN(CCCC)S(=O)(=O)c1ccc(NC(=O)Cc2cccs2)cc1,-24.1,5.1,-0.5,6.1,81.7*,16.4
Cc1nn(Cc2ccccc2Cl)c(Cl)c1/C=C/C(=O)OCC(=O)NC(N)=O,-21.6,16.2,-1.2,-11.2,24.8,-1.2
COc1ccc(CCN2CC(C(=O)OCC(=O)c3c(N)n(CC(C)C)c(=O)n(C)c3=O)CC2=O)cc1OC (stereo not drawn),/,/,-0.6,/,/,-0.1
COC(=O)COc1ccc(C)cc1-n1nc2ccccc2n1,-0.1,73.6*,-0.9,0.8,-20.4,-0.8
N=c1c2c(n(Cc3ccc(Cl)c(Cl)c3)c3c1CCC3)CCCC2,-11.5,71.8*,0.1,-2.2,49.8,-2.6
Cc1cc(C)nc(NC(=O)/C=C/c2ccc(Cl)cc2Cl)c1,-9.3,74.2*,-0.5,0.7,23.2,3.4
CCS(=O)(=O)N1Cc2ccccc2CC1C(=O)Nc1ccc(OC)c(OC)c1 (stereo not drawn),/,/,-0.3,0.5,/,-1.2
S=c1[nH]nc(-c2ccco2)n1/N=C/c1ccc(Cl)c(Cl)c1,18.6,75.9*,-1.8,-2.6,5.1,-0.2
CC(C)C(C(=O)Nc1sc2c(c1C#N)CCCCC2)N1C(=O)c2ccccc2C1=O (stereo not drawn),12.3,30.4,-1.1,2.8,10.6,2.7
CCCNC(=O)C1CC(=O)N(c2ccc(OCC)cc2)C1 (stereo not drawn),-15.1,11.9,-0.5,-1.1,16.7,0.0
CCCCOC(=O)Nc1ccc(S(=O)(=O)Nc2ccc([N+](=O)[O-])cc2)cc1,-9.2,-11.0,0.4,17.4*,-2.2,4.3
COc1ccc(C(=O)Nc2cccc(-c3cc4ccccc4oc3=O)c2)cc1[N+](=O)[O-],58.4*,11.0,0.5,11.2*,58.0,-18.1
Cc1cc(C(=O)N/N=C2\CC(=O)c3ccccc32)c(C)n1-c1ccccc1,-0.6,3.1,-0.1,-2.0,-3.3,-3.2
Cc1cccc(C)c1OCc1nnc(SCC(=O)NCCc2ccccc2)o1,-27.1,-5.8,-0.2,0.9,9.4,2.8
Cc1ccc2c(c1)c(C)c(C)n2CC(O)Cn1nc(C)c(Br)c1C (stereo not drawn),-1.4,-6.0,-0.8,-2.2,86.3*,3.3
O=C(N/N=C/c1cccnc1)c1ccc(NC(=O)c2ccc(Cl)cc2)cc1,/,/,0.6,14.2*,/,-1.3
COc1ccc(-c2nc(-c3ccccn3)no2)cc1,-8.8,64.4*,-4.4,-1.4,100.7*,0.1
Cc1cc(Nc2nc3ccccc3nc2Cl)n(-c2ccccc2C)n1,-7.7,63.5*,-1.1,0.3,25.9,0.6
CC1=NN(C(N)=S)C(=O)C1N=Nc1ccc(Cl)cc1 (stereo not drawn),/,/,-0.6,-1.0,/,2.6
COc1ccc(NC(=O)NC(=O)c2ccccc2)cc1,/,/,-0.6,-0.3,/,1.4
N#C/C(=C\c1ccc(-c2ccccc2[N+](=O)[O-])o1)C(=O)Nc1nc(-c2cccs2)cs1,0.8,3.2,-0.1,11.7*,16.6,20.7
Cc1ccc(S(=O)(=O)N(CCCO)CC(O)CON=C2c3ccccc3-c3ccccc32)cc1 (stereo not drawn),-18.8,59.3*,0.1,-1.9,41.3,-11.1
